One may read the IC50 as the concentration that gives 50% inhibition.

The results in this text go back to ChEMBL document CHEMBL1157467, “Discovery of nonsteroidal 17beta-hydroxysteroid dehydrogenase 1 inhibitors by pharmacophore-based screening of virtual compound libraries” (J Med Chem, 2008).

For assay [1], the target named is T1, Aldo-keto reductase family 1 member C3 (Homo sapiens) (UniProt P42330).
T1 sequence (whole entry): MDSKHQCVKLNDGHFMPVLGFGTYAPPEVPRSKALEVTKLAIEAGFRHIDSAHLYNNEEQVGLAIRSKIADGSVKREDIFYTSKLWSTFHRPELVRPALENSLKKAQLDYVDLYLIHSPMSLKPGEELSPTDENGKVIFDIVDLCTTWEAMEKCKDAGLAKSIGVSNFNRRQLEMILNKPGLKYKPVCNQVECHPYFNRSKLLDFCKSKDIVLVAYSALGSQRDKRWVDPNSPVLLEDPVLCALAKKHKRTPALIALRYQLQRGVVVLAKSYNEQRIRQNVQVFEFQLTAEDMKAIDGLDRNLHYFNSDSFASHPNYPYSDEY
Kind of assay: Inhibition of human recombinant 17beta-HSD5 expressed in intact HEK293 cells assessed as conversion of androstenedione to testosterone at 20 uM after 24 hrs. The class given is cell-based. Also on record: scale not given: the % may be the effect or the level left. The method, boiled down: (§1)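 17β-HSD3 or 17β-HSD5 was transiently expressed in HEK-293 cells. Conversion of androstenedione to testosterone was measured in intact cells without added cofactor. Compounds were tested at 20 µM, with final DMSO ≤0.1%. Values are mean ± SD from three independent experiments.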

Assay [2] addresses T2, 17-beta-hydroxysteroid dehydrogenase type 3 (Homo sapiens) (UniProt P37058).
T2 sequence (whole entry): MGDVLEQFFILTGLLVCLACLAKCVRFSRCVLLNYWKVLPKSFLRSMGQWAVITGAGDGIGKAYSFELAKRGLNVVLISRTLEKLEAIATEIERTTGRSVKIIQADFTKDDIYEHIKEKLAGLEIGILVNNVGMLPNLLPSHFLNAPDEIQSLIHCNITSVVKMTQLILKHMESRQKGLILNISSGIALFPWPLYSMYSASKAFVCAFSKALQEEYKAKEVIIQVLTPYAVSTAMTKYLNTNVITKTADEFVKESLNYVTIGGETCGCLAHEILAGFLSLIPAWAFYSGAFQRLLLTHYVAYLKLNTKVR
The experiment in a line: Inhibition of human recombinant 17beta-HSD3 expressed in intact HEK293 cells assessed as conversion of androstenedione to testosterone at 20 uM. It is filed as cell-based. Also on record: scale not given: the % may be the effect or the level left. The method, boiled down:
as §1

The target of assay [3] is T3, 11-beta-hydroxysteroid dehydrogenase 1 (Homo sapiens, UniProt P28845). The experiment in a line: Inhibition of human recombinant 11beta-HSD1 expressed in HEK293 cell lysate assessed as conversion of radiolabeled estrone to estradiol at 20 uM. Also on record: scale not given: the % may be the effect or the level left. It is filed as cell-free.
Target sequence in this assay (P28845 whole entry, looked up): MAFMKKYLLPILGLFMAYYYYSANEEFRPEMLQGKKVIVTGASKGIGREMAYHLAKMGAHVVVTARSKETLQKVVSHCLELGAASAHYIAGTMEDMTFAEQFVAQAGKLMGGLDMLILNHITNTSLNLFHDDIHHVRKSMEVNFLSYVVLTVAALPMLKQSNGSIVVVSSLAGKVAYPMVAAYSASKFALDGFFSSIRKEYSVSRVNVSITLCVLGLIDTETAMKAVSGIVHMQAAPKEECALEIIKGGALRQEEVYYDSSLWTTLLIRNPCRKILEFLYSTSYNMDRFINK
Assay [4] has as its target T3, 11-beta-hydroxysteroid dehydrogenase 1. Kind of assay: Inhibition of human recombinant 11beta-HSD1 expressed in HEK293 cell lysate assessed as conversion of radiolabeled estrone to estradiol. The class given is cell-free.
Target sequence in this assay (P28845 whole entry): as the sequence (P28845 whole entry, looked up) above
Assay [5] concerns the target T4, 17-beta-hydroxysteroid dehydrogenase type 1 (Homo sapiens) (UniProt P14061).
T4 sequence (whole entry): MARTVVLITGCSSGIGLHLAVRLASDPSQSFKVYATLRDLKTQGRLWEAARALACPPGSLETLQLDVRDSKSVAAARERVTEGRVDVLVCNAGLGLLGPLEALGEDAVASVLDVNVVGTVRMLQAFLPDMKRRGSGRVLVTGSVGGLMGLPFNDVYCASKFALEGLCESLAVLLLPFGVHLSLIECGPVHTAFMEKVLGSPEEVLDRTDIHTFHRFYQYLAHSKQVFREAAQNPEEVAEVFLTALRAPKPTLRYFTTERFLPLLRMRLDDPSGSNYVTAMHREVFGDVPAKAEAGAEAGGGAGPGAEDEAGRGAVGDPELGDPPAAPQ
Kind of assay: Inhibition of human recombinant 17beta-HSD1 expressed in HEK293 cell lysate assessed as conversion of radiolabeled estrone to estradiol at 20 uM. Also on record: scale not given: the % may be the effect or the level left. The class given is cell-free. In a few lines:
(§2)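 HEK-293 cells transiently transfected with human 17β-HSD1 by calcium phosphate were harvested 48 h later, and the pellets were frozen at -70 °C. Pellets were resuspended in 50 mM potassium phosphate, 20% glycerol and 1 mM EDTA. Conversion of 200 nM radiolabeled estrone to estradiol was measured immediately with 500 µM NADPH. […] DMSO was ≤0.1%. Values are mean ± SD from three independent experiments.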

In assay [6] the target is T5, 17-beta-hydroxysteroid dehydrogenase type 2 (Homo sapiens) (UniProt P37059).
T5 sequence (whole entry): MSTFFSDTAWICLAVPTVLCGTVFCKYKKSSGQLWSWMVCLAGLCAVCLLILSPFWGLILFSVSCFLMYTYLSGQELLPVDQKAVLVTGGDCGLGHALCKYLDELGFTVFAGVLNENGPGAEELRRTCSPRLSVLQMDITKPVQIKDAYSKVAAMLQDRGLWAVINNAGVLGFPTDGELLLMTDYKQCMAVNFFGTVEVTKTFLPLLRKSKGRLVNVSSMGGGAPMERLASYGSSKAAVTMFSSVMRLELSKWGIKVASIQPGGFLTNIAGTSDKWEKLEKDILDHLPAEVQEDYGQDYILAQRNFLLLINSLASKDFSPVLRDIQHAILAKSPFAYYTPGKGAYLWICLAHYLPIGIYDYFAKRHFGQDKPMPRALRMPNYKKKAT
The experiment in a line: Inhibition of human recombinant 17beta-HSD2 expressed in HEK293 cell lysate assessed as conversion of radiolabeled estrone to estradiol at 20 uM. The class given is cell-free. The arrangement: scale not given: the % may be the effect or the level left.

In assay [7] the target is T6, 17-beta-hydroxysteroid dehydrogenase type 1 (Homo sapiens, UniProt P14061).
T6 sequence (P14061 whole entry): T4 sequence (whole entry)
The experiment in a line: Inhibition of human recombinant 17beta-HSD1 expressed in HEK293 cell lysate assessed as conversion of radiolabeled estrone to estradiol. It is filed as cell-free. The method, boiled down: as §2

The structures appear in SMILES notation. The source made the active and inactive calls. No cut-off for these calls is given here. A value given as a limit tells only on which side of the number the result lay.

Turning to `C[C@]12CC[C@@H]3c4ccc(OC5CCCCO5)cc4CC[C@H]3[C@@H]1CC[C@@H]2O` (stereo partly specified), the result in assay [1] was inactive. The Activity stood at 57% in assay [2], 365% in assay [3], 74% in assay [5] and 90% in assay [6]. Besides, the IC50 in assay [4] was determined as 20 µM.
For `Cc1ccc(S(=O)(=O)N/N=C2\C=C[C@H]3[C@@H]4CC=C5C[C@@H](O)CC[C@]5(C)[C@H]4CC[C@]23C)cc1`, the Activity in assay [1] was determined as 45%; in assay [2], 69%; in assay [3], 9%; in assay [5] it was 63%; in assay [6], 97%. The IC50 was found to be 47 µM in assay [7] and 3.8 µM in assay [4].
With `CCOc1cc(CNC2C(C)=NN=C2S)cc(Br)c1OCC(=O)NC1CCCCC1` (stereo unspecified), the result in assay [1] was inactive. For the same compound, the Activity in assay [2] worked out at 19%; in assay [3], 16%; in assay [5] it was 70%; in assay [6], 105%. Also, in assay [4], the IC50 is 6.2 µM.
As for `CCOc1cc(/C=N/NC(N)=O)c(Br)c(Br)c1OCC(=O)Nc1ccc(C)cc1`, the result in assay [1] was inactive. The Activity in assay [2] was determined as 96%; in assay [3] it was 70%; in assay [5] it was 16%; in assay [6], 76%. Also, the IC50 is 5.7 µM in assay [7] and above 50 µM in assay [4].
